Test results published in ChEMBL document CHEMBL1828630, “Design, synthesis and vasorelaxant evaluation of novel coumarin-pyrimidine hybrids” (Bioorg Med Chem, 2011).

Tested on: Aorta; call rule not given here
Assay: Vasorelaxant activity in Wistar rat thoracic aortic ring assessed as inhibition of norepinephrine hydrochloride-induced contraction treated after noradrenaline challenge
Assay type: functional, tissue-based
Summary of the method: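 Aortic ring preparations held under resting tension below 2 g and allowed to stabilise for 2 h. Contraction to norepinephrine hydrochloride (10^-6 M) was recorded before and after exposure to increasing concentrations of test compound. Tension was measured isometrically. Compounds were taken from 0.01 M DMSO stocks, and DMSO-alone controls were run at matching concentrations. Activity was reported as IC50.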

[1] = Rattus norvegicus, Wistar, Aorta, read-out: IC50
[2] = Rattus norvegicus, Wistar, Aorta, read-out: pIC50 (converted)

`COc1ccc2ccc(=O)oc2c1C(C)=O` showed an IC50 [1] of 479 µM.
`CCN(CC)c1ccc(-c2nc(Nc3ccc4oc(=O)ccc4c3)[nH]c(=O)c2C#N)cc1` showed an IC50 [1] of 421 µM.
Work on `Nc1ccc2oc(=O)ccc2c1` yielded an IC50 [1] of 532 µM.
Compound `N=C(N)Nc1ccc2oc(=O)ccc2c1` has an IC50 [1] of 418 µM.
In the case of `Cc1cc(=O)[nH]c(Nc2ccc3oc(=O)ccc3c2)n1`, the IC50 [1] is reported as 700 µM.
`Cc1cc(Cl)nc(Nc2ccc3oc(=O)ccc3c2)n1` showed an IC50 [1] of 468 µM.
`CCN(CC)c1cc(C)nc(Nc2ccc3oc(=O)ccc3c2)n1` gave an IC50 [1] of 495 µM.
`Cc1cc(C)nc(Nc2ccc3oc(=O)ccc3c2)n1` was tested, and the IC50 [1] was 411 µM.
`Cc1cc(-c2ccccc2)nc(Nc2ccc3oc(=O)ccc3c2)n1` was tested, and the IC50 was “Not Active”.
`O=c1cc(O)nc(Nc2ccc3oc(=O)ccc3c2)[nH]1` showed an IC50 [1] of 816 µM.
`O=c1ccc2cc(Nc3nc(Cl)cc(Cl)n3)ccc2o1` showed an IC50 [1] of 453 µM.
Work on `Cc1nc(Nc2ccc3oc(=O)ccc3c2)nc(Cl)c1CCCl` yielded an IC50 [1] of 700 µM.
For `N#Cc1c(N)nc(Nc2ccc3oc(=O)ccc3c2)nc1-c1ccccc1`, the IC50 [1] was 595 µM.
`N/C(=N/O)c1c(N)nc(Nc2ccc3oc(=O)ccc3c2)nc1-c1ccccc1` was tested, and the IC50 [1] was 468 µM.
`N#Cc1c(-c2ccccc2)nc(Nc2ccc3oc(=O)ccc3c2)[nH]c1=O` was tested, and the IC50 [1] was 547 µM.
In the case of `N/C(=N/O)c1c(-c2ccccc2)nc(Nc2ccc3oc(=O)ccc3c2)[nH]c1=O`, the IC50 [1] is reported as 466 µM.
With `COc1ccc2ccc(=O)oc2c1C(=O)/C=C/c1ccc(C)o1` the IC50 [1] was 566 µM.
`COc1ccc2ccc(=O)oc2c1C(=O)/C=C/c1cccs1` showed an IC50 [1] of 371 µM.
Compound `COc1ccc2ccc(=O)oc2c1C(=O)/C=C/c1ccccc1` has an IC50 [1] of 526 µM.
With `COc1ccc2ccc(=O)oc2c1C(=O)/C=C/c1ccc(C)cc1` the IC50 was “Not Active”.
In the case of `COc1ccc2ccc(=O)oc2c1C(=O)/C=C/c1ccc(C(F)(F)F)cc1`, the IC50 [1] is reported as 374 µM.
Compound `COc1ccc2ccc(=O)oc2c1C(=O)/C=C/c1ccc(SC)cc1` has an IC50 [1] of 705 µM.
Work on `COc1ccc2ccc(=O)oc2c1C(=O)/C=C/c1ccc([N+](=O)[O-])cc1` yielded an IC50 [1] of 700 µM.
`COc1ccc2ccc(=O)oc2c1-c1cc(-c2ccc(C)o2)nc(N)n1` was tested, and the IC50 [1] was 1230 µM.
Compound `COc1ccc2ccc(=O)oc2c1-c1cc(-c2cccs2)nc(N)n1` has an IC50 [1] of 650 µM.
In the case of `COc1ccc2ccc(=O)oc2c1-c1cc(-c2ccccc2)nc(N)n1`, the IC50 [1] is reported as 800 µM and the IC50 [2] is reported as 1250 µM.
Work on `COc1ccc2ccc(=O)oc2c1-c1cc(-c2ccc(C)cc2)nc(N)n1` yielded an IC50 [1] of 932 µM and an IC50 [2] of 1070 µM.
`COc1ccc2ccc(=O)oc2c1-c1cc(-c2ccc(C(F)(F)F)cc2)nc(N)n1` was tested, and the IC50 [1] was 1060 µM.
In the case of `COc1ccc2ccc(=O)oc2c1-c1cc(-c2ccc(SC)cc2)nc(N)n1`, the IC50 [1] is reported as 1140 µM and the IC50 [2] is reported as 876 µM.
With `COc1ccc2ccc(=O)oc2c1-c1cc(-c2ccc([N+](=O)[O-])cc2)nc(N)n1` the IC50 was “Not Active”.
In the case of `COc1cc2nc(N3CCN(C(=O)c4ccco4)CC3)nc(N)c2cc1OC` [PRAZOSIN], the IC50 [1] is reported as 487 µM.
